Assay results from ChEMBL document CHEMBL2146359, “HCV NS5A replication complex inhibitors. Part 2: investigation of stilbene prolinamides” (Bioorg Med Chem Lett, 2012).
In brackets after ≈: the same amount, converted by molar mass.

Columns and labels:
[1] = Cytotoxicity against human HuH7 cells after 72 hrs by Alamar Blue assay; type: cell-based; details: Huh-7 cells
[2] = AUC in rat at 2.8 mg/kg, po; type: ADME, organism-based; design: dose 2.8 mg/kg, route oral; details: plasma
[3] = tested on: Hepatitis C virus; test: Antiviral activity against HCV genotype 1b infected in human Huh7 cells assessed as inhibition of viral replication by FRET assay; type: functional, organism-based, Hepacivirus hominis; details: Huh-7
How it was run: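 Replicon potency values are the means of at least two experiments.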

[4] = Permeability across human Caco2 cells; type: ADME, cell-based; details: Caco-2, read-out: permeability
[5] = AUC in rat at 2.8 mg/kg, iv; type: ADME, organism-based; design: dose 2.8 mg/kg, route intravenous; details: plasma
[6] = Solubility of the compound; type: physicochemical
[7] = Metabolic stability in rat liver microsomes assessed as compound remaining after 10 mins; type: ADME, Microsome; details: read-out: Stability
[8] = tested on: Bovine viral diarrhea virus 1; test: Antiviral activity against BVDV1; type: functional, organism-based; details: Bovine viral diarrhea virus isolates and strains
[9] = tested on: Rattus norvegicus; test: Volume of distribution at steady state in rat at 2.8 mg/kg, po and iv; type: ADME, organism-based; design: dose 2.8 mg/kg, route oral; details: in vivo
[10] = Cmax in rat at 2.8 mg/kg, po and iv; type: ADME, organism-based; design: dose 2.8 mg/kg, route oral; details: in vivo
[11] = Oral bioavailability in rat at 2.8 mg/kg; type: ADME, organism-based; details: in vivo
[12] = Half life in rat at 2.8 mg/kg, po and iv; type: ADME, organism-based; design: dose 2.8 mg/kg, route oral; details: in vivo
[13] = tested on: Rattus norvegicus; test: AUC in rat at 2.5 mg/kg, iv; type: ADME, organism-based, Plasma; design: dose 2.5 mg/kg, route intravenous; details: in vivo
[14] = tested on: Rattus norvegicus; test: Volume of distribution at steady state in rat at 2.5 mg/kg, po and iv; type: ADME, organism-based; design: dose 2.5 mg/kg, route oral; details: in vivo
[15] = Half life in rat at 2.5 mg/kg, po and iv; type: ADME, organism-based; design: dose 2.5 mg/kg, route oral; details: in vivo
[16] = tested on: Rattus norvegicus; test: Volume of distribution at steady state in rat at 1.6 mg/kg, po and iv; type: ADME, organism-based; design: dose 1.6 mg/kg, route oral; details: in vivo
[17] = AUC in rat at 1.6 mg/kg, iv; type: ADME, organism-based; design: dose 1.6 mg/kg, route intravenous; details: plasma
[18] = Half life in rat at 1.6 mg/kg, po and iv; type: ADME, organism-based; design: dose 1.6 mg/kg, route oral; details: in vivo
[19] = Cmax in rat at 1.8 mg/kg, po and iv; type: ADME, organism-based; design: dose 1.8 mg/kg, route oral; details: in vivo
[20] = Oral bioavailability in rat at 1.8 mg/kg; type: ADME, organism-based; details: in vivo
[21] = AUC in rat at 1.8 mg/kg, po; type: ADME, organism-based; design: dose 1.8 mg/kg, route oral; details: plasma
[22] = tested on: Rattus norvegicus; test: Volume of distribution at steady state in rat at 1.8 mg/kg, po and iv; type: ADME, organism-based; design: dose 1.8 mg/kg, route oral; details: in vivo
[23] = Half life in rat at 1.8 mg/kg, po and iv; type: ADME, organism-based; design: dose 1.8 mg/kg, route oral; details: in vivo
[24] = AUC in rat at 1.8 mg/kg, iv; type: ADME, organism-based; design: dose 1.8 mg/kg, route intravenous; details: plasma

Structure (SMILES)	EC50 [3] [µM]	remaining at 10 min [7] [%]	EC50 [8] [µM]	CC50 at 72 h [1] [µM]	further results
O=C(Nc1ccc(/C=C/c2ccc(NC(=O)[C@@H]3CCCN3C(=O)CC3CC3)cc2)cc1)[C@@H]1CCCN1C(=O)CC1CC1	0.062	84	> 10	> 10	AUC [2]: 11900 ng·h/mL; Papp [4]: 0.4 ×10⁻⁶ cm/s; AUC [5]: 18500 ng·h/mL; solubility [6]: 4.4 µg/mL (≈ 7.74 µM); Vdss [9]: 0.8 L/kg; Cmax [10]: 1500 ng/mL; bioavailability [11]: 64%; half-life [12]: 4.9 h
CC(=O)N1CCC[C@H]1C(=O)Nc1ccc(/C=C/c2ccc(NC(=O)[C@@H]3CCCN3C(=O)Cc3ccccc3)cc2)cc1	0.0015	82	> 10	> 10	AUC [13]: 101535 ng·h/mL; Papp [4]: < 1.5 ×10⁻⁶ cm/s; Vdss [14]: 1.2 L/kg; half-life [15]: 5.2 h
CCO[C@H]1C[C@@H](C(=O)Nc2ccc(/C=C/c3ccc(NC(=O)[C@@H]4C[C@H](OCC)CN4C(=O)OCc4ccccc4)cc3)cc2)N(C(=O)OCc2ccccc2)C1	0.015	–	> 10	> 10	–
Cn1cc(C(=O)N2CCC[C@H]2C(=O)Nc2ccc(/C=C/c3ccc(NC(=O)[C@@H]4CCCN4C(=O)c4cn(C)c5ccccc45)cc3)cc2)c2ccccc21	0.14	–	> 10	> 10	–
O=C(Nc1ccc(/C=C/c2ccc(NC(=O)[C@@H]3CCCN3C(=O)Cc3c[nH]cn3)cc2)cc1)[C@@H]1CCCN1C(=O)Cc1c[nH]cn1	1	–	> 10	> 10	–
O=C(Nc1ccc(/C=C/c2ccc(NC(=O)[C@@H]3CCCN3C(=O)Cc3cccnc3)cc2)cc1)[C@@H]1CCCN1C(=O)Cc1cccnc1	0.000784	88	> 10	> 10	Cmax [19]: 120 ng/mL; bioavailability [20]: 10%; Papp [4]: 1.6 ×10⁻⁶ cm/s; solubility [6]: 53 µg/mL (≈ 82.5 µM); AUC [21]: 322 ng·h/mL; Vdss [22]: 2.9 L/kg; half-life [23]: 9.3 h; AUC [24]: 3080 ng·h/mL
CC(=O)Nc1ccc(/C=C/c2ccc(NC(=O)[C@@H]3CCCN3C(=O)Cc3ccccc3)cc2)cc1	1.64	–	> 10	> 10	–
Nc1ccc(/C=C/c2ccc(NC(=O)[C@@H]3CCCN3C(=O)Cc3ccccc3)cc2)cc1	> 10	–	> 10	> 10	–
O=C(Cc1ccccc1)NCC(=O)Nc1ccc(/C=C/c2ccc(NC(=O)[C@@H]3CCCN3C(=O)Cc3ccccc3)cc2)cc1	0.768	–	> 10	> 10	–
CC(=O)N[C@@H](C)C(=O)Nc1ccc(/C=C/c2ccc(NC(=O)[C@@H]3CCCN3C(=O)Cc3ccccc3)cc2)cc1	0.153	–	> 10	> 10	–

Continued, in another order:

EC50 [3] [µM]	remaining at 10 min [7] [%]	EC50 [8] [µM]	Structure (SMILES)	CC50 at 72 h [1] [µM]	further results
0.01	–	> 10	CN(C)[C@H]1C[C@@H](C(=O)Nc2ccc(/C=C/c3ccc(NC(=O)[C@@H]4C[C@H](N(C)C)CN4C(=O)OCc4ccccc4)cc3)cc2)N(C(=O)OCc2ccccc2)C1	> 10	–
0.0289	99	> 10	O=C(Nc1ccc(/C=C/c2ccc(NC(=O)[C@@H]3C[C@@H](O)CN3C(=O)OCc3ccccc3)cc2)cc1)[C@@H]1C[C@@H](O)CN1C(=O)OCc1ccccc1	> 10	Papp [4]: 3.5 ×10⁻⁶ cm/s; Vdss [16]: 1 L/kg; AUC [17]: 2450 ng·h/mL; half-life [18]: 6.4 h
0.00897	77	> 10	O=C(Nc1ccc(/C=C/c2ccc(NC(=O)[C@@H]3CCCN3C(=O)OCc3ccccc3)cc2)cc1)[C@@H]1CCCN1C(=O)OCc1ccccc1	> 10	Cmax [19]: 4 ng/mL; bioavailability [20]: 2%; solubility [6]: < 1 µg/mL; AUC [21]: 37 ng·h/mL; Vdss [22]: 4.3 L/kg; half-life [23]: 4.6 h; AUC [24]: 1620 ng·h/mL
0.0627	–	> 10	O=C(Nc1ccc(/C=C/c2ccc(NC(=O)[C@@H]3CCCCN3C(=O)OCc3ccccc3)cc2)cc1)[C@@H]1CCCCN1C(=O)OCc1ccccc1	> 10	–
0.0115	–	> 10	O=C(Nc1ccc(/C=C/c2ccc(NC(=O)[C@@H]3C[C@H](O)CN3C(=O)OCc3ccccc3)cc2)cc1)[C@@H]1C[C@H](O)CN1C(=O)OCc1ccccc1	> 10	–
< 0.005	–	> 10	CO[C@@H]1C[C@@H](C(=O)Nc2ccc(/C=C/c3ccc(NC(=O)[C@@H]4C[C@@H](OC)CN4C(=O)OCc4ccccc4)cc3)cc2)N(C(=O)OCc2ccccc2)C1	> 10	–
